Experimental data published in paper PMC6655586 (Nature, 2019).

Key:
HTS cells = assay: Mitochondrial membrane potential; type: cell-based, mouse; details: 1 μM, 10 minutes
Summary of the method: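 HTS cells were exposed for 10 minutes to DMSO, test compound, FCCP, rotenone, antimycin A or oligomycin A, then mitochondrial membrane potential was quantified. Mean ± SD; n = 3 (FCCP, rotenone) or 4 (others).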

MEFs = assay: Western blot for ATF4 in MEFs; type: cell-based, mouse; details: 1 μM, 6 hours

Compound	acute change of mitochondrial membrane potential (HTS cells)	ATF4 induction (MEFs)
C=C(C)[C@H]1Cc2c(ccc3c2O[C@@H]2COc4cc(OC)c(OC)cc4[C@@H]2C3=O)O1 [rotenone]	acute reduction of membrane potential	ATF4 induction
CCCCCC[C@H]1C(=O)O[C@H](C)[C@H](NC(=O)c2cccc(NC=O)c2O)C(=O)O[C@@H](C)[C@@H]1OC(=O)CC(C)C [antimycin A]	acute reduction of membrane potential	ATF4 induction
oligomycin A	acute increase in mitochondrial membrane potential	ATF4 induction
